Reference: ChEMBL document CHEMBL4376872, “Scaffold Hopping of Natural Product Evodiamine: Discovery of a Novel Antitumor Scaffold with Excellent Potency against Colon Cancer” (J Med Chem, 2020)
Activity calls are given as the source filed them. The calls are words filed in the database; no cut-off is given here.

Assays:
HCT-116 = assay: Antiproliferative activity against human HCT116 cells assessed as reduction in cell viability incubated for 72 hrs by CCK8 assay; type: functional, cell-based; conditions: HCT-116, 72 h
MDA-MB-435 = assay: Antiproliferative activity against human MDA-MB-435 cells assessed as reduction in cell viability incubated for 72 hrs by CCK8 assay; type: functional, cell-based; conditions: MDA-MB-435, 72 h
A549 = assay: Antiproliferative activity against human A549 cells assessed as reduction in cell viability incubated for 72 hrs by CCK8 assay; type: functional, cell-based; conditions: A549, 72 h
K562 = assay: Antiproliferative activity against human K562 cells assessed as reduction in cell viability incubated for 72 hrs by CCK8 assay; type: functional, cell-based; conditions: K562, 72 h
PC-3 = assay: Antiproliferative activity against human PC3 cells assessed as reduction in cell viability incubated for 72 hrs by CCK8 assay; type: functional, cell-based; conditions: PC-3, 72 h
[1] = Antiproliferative activity against human MV-3 cells assessed as reduction in cell viability incubated for 72 hrs by CCK8 assay; type: functional, cell-based; conditions: MV-3, 72 h
BEL-7404 tumor cell line = assay: Antiproliferative activity against human Bel7404 cells assessed as reduction in cell viability incubated for 72 hrs by CCK8 assay; type: functional, cell-based; conditions: BEL-7404, 72 h
SK-HEP1 = assay: Antiproliferative activity against human SKHEP1 cells assessed as reduction in cell viability incubated for 72 hrs by CCK8 assay; type: functional, cell-based; conditions: SK-HEP1, 72 h
[2] = Antiproliferative activity against human SW579 cells assessed as reduction in cell viability incubated for 72 hrs by CCK8 assay; type: functional, cell-based; conditions: SW579, 72 h
NCI-H446 = assay: Antiproliferative activity against human NCI-H446 cells assessed as reduction in cell viability incubated for 72 hrs by CCK8 assay; type: functional, cell-based; conditions: NCI-H446, 72 h
[3] = biological target: T1, DNA topoisomerase 1 (Escherichia coli (strain K12)) (UniProt P06612); assay: Poison activity at Escherichia coli Top1 assessed as increase in […] band intensity at 100 uM using supercoiled pUC19 plasmid DNA as substrate incubated for 30 mins by agarose gel electrophoresis analysis
T1 sequence (whole entry): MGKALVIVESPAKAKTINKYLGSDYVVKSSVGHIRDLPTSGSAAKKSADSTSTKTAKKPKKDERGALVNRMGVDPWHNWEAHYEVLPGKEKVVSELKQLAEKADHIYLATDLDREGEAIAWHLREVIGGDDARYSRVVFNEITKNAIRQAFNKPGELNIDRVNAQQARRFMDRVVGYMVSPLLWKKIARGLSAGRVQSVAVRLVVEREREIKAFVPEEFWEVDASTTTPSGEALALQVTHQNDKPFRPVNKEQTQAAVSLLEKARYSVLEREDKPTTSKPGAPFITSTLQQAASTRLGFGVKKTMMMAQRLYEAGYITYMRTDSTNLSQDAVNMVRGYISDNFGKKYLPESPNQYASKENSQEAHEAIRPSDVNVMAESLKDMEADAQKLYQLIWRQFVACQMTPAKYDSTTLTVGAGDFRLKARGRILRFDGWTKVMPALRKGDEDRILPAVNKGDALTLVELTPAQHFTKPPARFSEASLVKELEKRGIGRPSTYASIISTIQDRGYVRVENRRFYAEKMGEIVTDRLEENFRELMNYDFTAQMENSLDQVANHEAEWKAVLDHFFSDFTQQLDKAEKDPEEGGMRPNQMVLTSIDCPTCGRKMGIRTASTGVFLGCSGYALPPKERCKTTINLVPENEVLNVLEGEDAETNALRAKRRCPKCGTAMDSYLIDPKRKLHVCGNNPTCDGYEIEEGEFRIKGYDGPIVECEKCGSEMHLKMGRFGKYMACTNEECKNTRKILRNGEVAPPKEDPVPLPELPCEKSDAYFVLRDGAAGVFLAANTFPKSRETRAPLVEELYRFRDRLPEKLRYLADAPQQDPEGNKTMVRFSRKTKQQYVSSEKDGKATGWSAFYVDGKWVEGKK
Summary of the method: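 Supercoiled pUC19 plasmid DNA incubated with Top1 and test compound at 100, 50, 25 and 12.5 μM. Lanes: DNA alone, DNA + Top1, and DNA + Top1 + camptothecin (100 μM) as reference. Products resolved on gel to follow Top1-mediated relaxation.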

[4] = biological target: T1, DNA topoisomerase 1 (Escherichia coli (strain K12)); assay: Inhibition of Escherichia coli Top1 assessed as decrease in relaxation of supercoiled pBR322 plasmid DNA at 100 uM using supercoiled pBR322 plasmid DNA as substrate incubated for 15 mins by agarose gel electrophoresis analysis
[5] = biological target: DNA topoisomerase 2-alpha (Homo sapiens) (UniProt P11388); assay: Inhibition of human Top2alpha assessed as decrease in relaxation of supercoiled pBR322 plasmid DNA at 100 uM using supercoiled pBR322 plasmid DNA as substrate incubated for 30 mins by agarose gel electrophoresis analysis
Sequence of DNA topoisomerase 2-alpha (Homo sapiens) (P11388 whole entry): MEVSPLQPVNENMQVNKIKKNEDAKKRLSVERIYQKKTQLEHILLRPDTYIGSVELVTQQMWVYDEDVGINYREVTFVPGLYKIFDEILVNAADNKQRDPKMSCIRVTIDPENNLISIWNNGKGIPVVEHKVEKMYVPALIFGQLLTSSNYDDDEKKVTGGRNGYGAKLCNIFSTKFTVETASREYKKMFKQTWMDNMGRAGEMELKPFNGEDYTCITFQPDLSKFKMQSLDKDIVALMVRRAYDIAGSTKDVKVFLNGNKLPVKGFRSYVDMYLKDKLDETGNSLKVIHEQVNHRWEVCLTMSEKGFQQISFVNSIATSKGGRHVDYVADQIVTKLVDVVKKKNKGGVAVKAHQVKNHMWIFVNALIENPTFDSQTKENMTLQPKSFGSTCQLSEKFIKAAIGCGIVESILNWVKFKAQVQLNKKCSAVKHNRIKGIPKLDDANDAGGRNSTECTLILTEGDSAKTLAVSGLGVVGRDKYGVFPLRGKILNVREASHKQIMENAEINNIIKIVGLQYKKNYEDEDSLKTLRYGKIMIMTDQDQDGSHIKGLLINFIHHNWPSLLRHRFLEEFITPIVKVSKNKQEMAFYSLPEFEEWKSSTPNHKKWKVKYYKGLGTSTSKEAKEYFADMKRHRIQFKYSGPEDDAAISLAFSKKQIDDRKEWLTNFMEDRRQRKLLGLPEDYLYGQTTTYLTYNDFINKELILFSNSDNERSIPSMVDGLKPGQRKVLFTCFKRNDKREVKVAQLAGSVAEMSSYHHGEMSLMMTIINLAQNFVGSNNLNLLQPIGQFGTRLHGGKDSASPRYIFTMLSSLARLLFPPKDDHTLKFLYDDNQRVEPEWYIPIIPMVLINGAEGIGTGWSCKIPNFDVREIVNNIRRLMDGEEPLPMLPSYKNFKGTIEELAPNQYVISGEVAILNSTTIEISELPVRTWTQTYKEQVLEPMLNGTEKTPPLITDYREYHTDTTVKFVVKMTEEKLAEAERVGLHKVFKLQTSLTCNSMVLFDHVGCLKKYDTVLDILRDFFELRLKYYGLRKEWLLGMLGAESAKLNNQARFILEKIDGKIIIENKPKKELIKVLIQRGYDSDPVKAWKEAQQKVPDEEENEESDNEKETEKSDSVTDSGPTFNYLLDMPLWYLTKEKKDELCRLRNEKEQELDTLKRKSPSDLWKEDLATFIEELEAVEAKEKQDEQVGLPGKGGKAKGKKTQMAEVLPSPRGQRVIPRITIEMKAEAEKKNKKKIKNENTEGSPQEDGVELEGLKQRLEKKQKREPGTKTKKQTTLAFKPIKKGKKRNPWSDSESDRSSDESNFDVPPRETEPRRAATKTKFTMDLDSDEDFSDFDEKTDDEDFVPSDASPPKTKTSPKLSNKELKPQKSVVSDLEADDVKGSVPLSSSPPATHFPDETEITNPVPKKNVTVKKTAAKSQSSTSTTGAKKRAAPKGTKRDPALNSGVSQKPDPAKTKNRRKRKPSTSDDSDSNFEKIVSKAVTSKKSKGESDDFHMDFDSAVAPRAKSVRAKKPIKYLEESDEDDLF

| SMILES | IC50 (HCT-116) | IC50 (MDA-MB-435) | IC50 (A549) | other results |
| --- | --- | --- | --- | --- |
| COc1ccc2c(c1)N(C)C1c3cc4ccccc4n3CCN1C2=O (configuration not stated) | 124 µM | > 200 µM | 24.3 µM |  |
| CN1c2ccsc2C(=O)N2CCn3c(cc4cc(O)ccc43)C21 (configuration not stated) | 106 µM | 66.8 µM | 30.3 µM |  |
| CN1c2ccccc2C(=O)N2CCn3c(cc4ccc(Cl)cc43)C21 (configuration not stated) | > 200 µM | > 200 µM | > 200 µM |  |
| CN1c2ccc(F)cc2C(=O)N2CCn3c(cc4cc(Br)ccc43)C21 (configuration not stated) | 28.5 µM | 97.6 µM | > 200 µM |  |
| Cc1ccc2c(c1)c(Br)c1n2CCN2C(=O)c3ccccc3N(C)C12 (configuration not stated) | 3.3 µM | 12.3 µM | 14.1 µM |  |
| CC[C@@]1(O)C(=O)OCc2c1cc1n(c2=O)Cc2cc3ccccc3nc2-1 [CAMPTOTHECIN] | 0.02 µM | 2.7 µM | 2.8 µM | IC50 (K562): < 0.003 µM; IC50 (PC-3): 2.4 µM; IC50 [1]: 0.003 µM; IC50 (BEL-7404 tumor cell line): 0.4 µM; IC50 (SK-HEP1): 0.9 µM; IC50 [2]: 0.7 µM; IC50 (NCI-H446): > 200 µM; Activity [3]: Active |
| CN1c2ccccc2C(=O)N2CCn3c(cc4cc(Cl)ccc43)C21 (configuration not stated) | 4.4 µM | 13.5 µM | 27.7 µM | inhibition [4]: Active; inhibition [5]: inactive |
| COc1ccc2c(c1)cc1n2C(C)(C)CN2C(=O)c3cc(F)ccc3N(C)C12 (configuration not stated) | 1.5 µM | 10.7 µM | > 200 µM |  |
| CN1c2ccccc2C(=O)N2CCn3c(cc4ccccc43)C21 (configuration not stated) | 47.5 to 48.5 µM | > 200 µM | 21.5 µM | inhibition [4]: Active; inhibition [5]: inactive |
| COc1ccc2c(c1)N(C)C1c3cc4cc(OC)ccc4n3CCN1C2=O (configuration not stated) | 180 µM | > 200 µM | 30.8 µM |  |
| COc1ccc2c(c1)c(CO)c1n2CCN2C(=O)c3cc(F)ccc3N(C)C12 (configuration not stated) | 5.6 µM | 22.8 µM | 6.6 µM |  |
| COc1ccc2c(c1)c(C=O)c1n2CCN2C(=O)c3cc(C)ccc3N(C)C12 (configuration not stated) | 18.1 µM | 70.5 µM | > 200 µM |  |
| COc1ccc2c(c1)cc1n2CCN2C(=O)c3c(ccn3C)N(C)C12 (configuration not stated) | 190 µM | > 200 µM | > 200 µM |  |
| CN1c2ccccc2C(=O)N2CCn3c(cc4cc(F)ccc43)C21 (configuration not stated) | > 200 µM | > 200 µM | > 200 µM |  |
| CN1c2ccccc2C(=O)N2CCn3c(cc4cc(O)ccc43)C21 (configuration not stated) | 44.3 µM | 16.8 µM | 14.5 µM |  |
| CN1c2ccccc2C(=O)N2CCc3c([nH]c4ccccc34)[C@H]21 | > 200 µM | 22.1 µM | > 200 µM |  |
| COc1ccc2c(c1)c(Br)c1n2CCN2C(=O)c3cc(F)ccc3N(C)C12 (configuration not stated) | 9.2 µM | 89.1 µM | 12.3 µM |  |
| CN1c2ccc(F)cc2C(=O)N2CCn3c(cc4cc(OC5CCC5)ccc43)C21 (configuration not stated) | 34.1 µM | > 200 µM | 98.5 µM |  |
| COc1ccc2c(c1)cc1n2CCN2C(=O)c3cc(Br)ccc3N(C)C12 (configuration not stated) | > 200 µM | > 200 µM | > 200 µM |  |
| COc1ccc2c(c1)cc1n2CCN2C(=O)c3cc(OC)c(OC)cc3N(C)C12 (configuration not stated) | > 121 µM | 23.8 µM | > 200 µM |  |
| COc1ccc2c(c1)c(C=O)c1n2CCN2C(=O)c3cc(F)ccc3N(C)C12 (configuration not stated) | > 200 µM | > 200 µM | 59.2 µM |  |
| Cc1ccc2c(c1)cc1n2CCN2C(=O)c3cc(F)ccc3N(C)C12 (configuration not stated) | 0.06 µM | 1 µM | 22.8 µM |  |
| COc1ccc2c(c1)c(C)c1n2CCN2C(=O)c3cc(F)ccc3N(C)C12 (configuration not stated) | 21.9 µM | 132 µM | 13.2 µM |  |

| SMILES | IC50 (HCT-116) | IC50 (MDA-MB-435) | IC50 (A549) | other results |
| --- | --- | --- | --- | --- |
| COc1ccc2c(c1)C(=O)N1CCn3c(cc4ccccc43)C1N2C (configuration not stated) | 49.2 µM | 168 µM | 15.6 µM |  |
| CN1c2ccc(F)cc2C(=O)N2CCn3c(cc4cc(OC(F)(F)F)ccc43)C21 (configuration not stated) | 0.83 µM | > 200 µM | 95.5 µM |  |
| COc1ccc2c(c1)cc1n2CCCN2C(=O)c3ccccc3N(C)C12 (configuration not stated) | 56 µM | 196 µM | 32 µM |  |
| COc1ccc2c(c1)c(CN1CCN(C)CC1)c1n2CCN2C(=O)c3cc(F)ccc3N(C)C12 (configuration not stated) | 5.5 µM | 5.82 µM | 32.9 µM |  |
| COc1ccc2c(c1)N(C)C1c3cc4cc(Br)ccc4n3CCN1C2=O (configuration not stated) | > 200 µM | > 200 µM | > 200 µM |  |
| CN1c2ccc(F)cc2C(=O)N2CCn3c(cc4cc(Cl)ccc43)C21 (configuration not stated) | 6.7 µM | 143 µM | 53 µM |  |
| COc1cc2cc3n(c2c(OC)c1OC)CCN1C(=O)c2ccccc2N(C)C31 (configuration not stated) | > 200 µM | > 200 µM | > 200 µM |  |
| CN1c2ccc(F)cc2C(=O)N2CCn3c(cc4cc(OC5CCCC5)ccc43)C21 (configuration not stated) | 57.9 µM | > 200 µM | > 200 µM |  |
| CN1c2ccccc2C(=S)N2CCn3c(cc4cc(F)ccc43)C21 (configuration not stated) | > 200 µM | > 200 µM | > 200 µM |  |
| Cc1ccc2c(c1)cc1n2CCN2C(=O)c3ccccc3N(C)C12 (configuration not stated) | 0.03 µM | 13.3 µM | > 200 µM | inhibition [4]: Active; inhibition [5]: inactive |
| CN1c2ccn(C)c2C(=O)N2CCn3c(cc4cc(O)ccc43)C21 (configuration not stated) | > 200 µM | > 200 µM | > 200 µM |  |
| [2H]C([2H])([2H])Oc1ccc2c(c1)cc1n2CCN2C(=O)c3cc(F)ccc3N(C)C12 (configuration not stated) | 0.01 µM | 11.4 µM | 31.3 µM |  |
| CN1c2ccc(F)cc2C(=O)N2CCn3c(cc4cc(OC5CCCCC5)ccc43)C21 (configuration not stated) | 66.8 µM | 50.1 µM | 174 µM |  |
| COc1ccc2c(c1)cc1n2CCN2C(=O)c3sccc3N(C)C12 (configuration not stated) | 9.5 µM | 44.6 µM | 47 µM |  |
| CN1c2ccccc2C(=O)N2CCn3c(cc4cc(Br)ccc43)C21 (configuration not stated) | 7.3 µM | 15.9 µM | 15.2 µM |  |
| COc1ccc2c(c1)cc1n2CCN2C(=O)c3cc(N)ccc3N(C)C12 (configuration not stated) | > 200 µM | > 200 µM | > 200 µM |  |
| COc1ccc2c(c1)cc1n2C(C)(C)CN2C(=O)c3ccccc3N(C)C12 (configuration not stated) | 6.2 µM | 86.4 µM | 181 µM |  |
| COc1ccc2c(c1)cc1n2CCN2C(=O)c3cc(Cl)ccc3N(C)C12 (configuration not stated) | 61.3 µM | > 200 µM | > 200 µM |  |
| COc1ccc2c(c1)cc1n2CCN2C(=O)c3cc(C)ccc3N(C)C12 (configuration not stated) | 19.4 µM | > 200 µM | > 200 µM |  |
| COc1ccc2c(c1)c(CO)c1n2CCN2C(=O)c3cc(C)ccc3N(C)C12 (configuration not stated) | 5.8 µM | 41.5 µM | 72.1 µM |  |
| COc1ccc2c(c1)cc1n2CCN2C(=O)c3ccccc3N(C)C12 (configuration not stated) | 12 µM | 20.2 µM | 2.7 µM |  |
| CN1c2ccccc2C(=O)N2CCCn3c(cc4cc(O)ccc43)C21 (configuration not stated) | > 200 µM | > 200 µM | 111 µM |  |
| CSc1ccc2cc3n(c2c1)CCN1C(=O)c2cc(F)ccc2N(C)C31 (configuration not stated) | 9.4 µM | 85.8 µM | 8.3 µM |  |
